The source of these data is ChEMBL document CHEMBL5154792, “A New Amino Acid for Improving Permeability and Solubility in Macrocyclic Peptides through Side Chain-to-Backbone Hydrogen Bonding” (J Med Chem, 2022).

Series [1] can be described thus: Apparent permeability of the compound after 15 hrs by UPLC-MS based PAMPA. The series is classed as ADME. Conditions: for Papp at 15 h: PAMPA; for Papp: pampa, 15 h. In short, it runs like this:
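Donor: 2 µM peptide in PBS pH 7.4 with 5% DMSO final. Acceptor: 5% DMSO in PBS. Membrane of 1% (w/v) soybean lecithin in n-dodecane. Incubated ~15 h at room temperature (exact time recorded) in a humidified sealed chamber. Donor and acceptor wells quantified by UPLC-MS in quadruplicate. Papp derived from %T (acceptor vs theoretical equilibrium) using membrane area 240 mm2.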
Background: The PAMPA barrier holds no transporters, so it reflects passive diffusion.

The nature of series [2]: Thermodynamic solubility of the compound at pH 7.4 after 24 hrs by UPLC-MS analysis. It is filed as physicochemical. The settings on record: buffer, read-out: Therm_solubility. In outline: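 10 mM DMSO stocks were dried down, redissolved in PBS pH 7.4 (maximum 2 mM), sonicated 1 h, then gently agitated ~24 h at 37 °C. Filtered through 0.7 µm glass fiber, diluted up to 40-fold in MeCN and quantified by UPLC-MS against standard curves (50 µM to 0.1 µM in DMSO).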

In brackets after ≈: the same amount, converted by molar mass.

One may read the Papp as the rate of passage across a membrane or cell layer, normalised by area and donor concentration. On to `CC(C)C[C@H]1NC(=O)[C@H]2CCCN2C(=O)[C@H](CCC(=O)N2CCCC2)NC(=O)[C@@H](CC(C)C)NC(=O)[C@@H](CC(C)C)NC(=O)[C@@H](CC(C)C)NC1=O`, for which, in series [1], the Papp at 15 h was 1.5 ×10⁻⁶ cm/s. In series [2], the solubility thermodynamic at 24 h amounted to 560 µM (≈ 410 µg/mL).

Take `CC(C)C[C@@H]1NC(=O)[C@@H](CC(C)C)NC(=O)[C@@H](CC(C)C)NC(=O)[C@@H](CC(C)C)NC(=O)[C@@H](CC(C)C)NC(=O)[C@H]2CCCN2C1=O`: the Papp in series [1] is on record as 5.3 10^-6 cm/s. Besides, in series [2], the solubility thermodynamic at 24 h came to 240 µM (≈ 159 µg/mL).

As to `COC(=O)CC[C@H]1NC(=O)[C@H]2CCCN2C(=O)[C@H](CC(C)C)NC(=O)[C@H](CC(C)C)NC(=O)[C@@H](CC(C)C)NC(=O)[C@H](CC(C)C)NC1=O`, the Papp at 15 h in series [1] is 2 ×10⁻⁶ cm/s. The solubility thermodynamic at 24 h in series [2] worked out at 710 µM (≈ 492 µg/mL).

Take `CC(C)C[C@@H]1NC(=O)[C@@H](CC(C)C)NC(=O)[C@@H](CC(C)C)NC(=O)[C@@H](CCC(=O)N2CCCC2)NC(=O)[C@@H](CC(C)C)NC(=O)[C@H]2CCCN2C1=O`: in series [1], the Papp at 15 h stood at 1.1 ×10⁻⁶ cm/s. Moreover, the solubility thermodynamic at 24 h in series [2] was found to be 450 µM (≈ 329 µg/mL).

Consider `CC(C)C[C@@H]1NC(=O)[C@@H](CCC(=O)N2CCCC2)NC(=O)[C@H](CC(C)C)NC(=O)[C@@H](CC(C)C)NC(=O)[C@H]2CCCN2C(=O)[C@H](CC(C)C)NC1=O`, for which the apparent permeability coefficient (Papp) at 15 h in series [1] came to 0.14 ×10⁻⁶ cm/s. For the same compound, in series [2], the solubility thermodynamic at 24 h amounted to 580 µM (≈ 425 µg/mL).

With `CC(C)C[C@@H]1NC(=O)[C@@H](CC(C)C)NC(=O)[C@@H](CC(C)C)NC(=O)[C@@H](CC(C)C)NC(=O)[C@H]2CCCN2C(=O)[C@H](CCC(=O)N2CCCC2)NC1=O`, the apparent permeability coefficient (Papp) at 15 h in series [1] is 0.66 ×10⁻⁶ cm/s. The solubility thermodynamic at 24 h in series [2] came out at 720 µM (≈ 527 µg/mL).

With `CC(C)C[C@@H]1NC(=O)[C@H](CCC(=O)N2CCCC2)NC(=O)[C@@H](CC(C)C)NC(=O)[C@@H](CC(C)C)NC(=O)[C@@H](CC(C)C)NC(=O)[C@H]2CCCN2C1=O`, the Papp at 15 h in series [1] came out at 0.32 ×10⁻⁶ cm/s. In series [2], the solubility thermodynamic at 24 h was 510 µM (≈ 373 µg/mL).

Consider `CC(C)C[C@@H]1NC(=O)[C@@H](CCC(=O)N2CCCC2)NC(=O)[C@@H](CC(C)C)NC(=O)[C@@H](CC(C)C)NC(=O)[C@@H](CC(C)C)NC(=O)[C@H]2CCCN2C1=O`, for which the apparent permeability coefficient (Papp) at 15 h in series [1] came out at 0.13 ×10⁻⁶ cm/s. Moreover, the solubility thermodynamic at 24 h in series [2] is 550 µM (≈ 403 µg/mL).

On to `CC(C)C[C@@H]1NC(=O)[C@@H](CC(C)C)NC(=O)[C@H](CC(C)C)NC(=O)[C@@H](CCC(=O)N(C)C)NC(=O)[C@H]2CCCN2C(=O)[C@H](CC(C)C)NC1=O`, for which the apparent permeability (Papp) at 15 h in series [1] turned out to be 0.7 ×10⁻⁶ cm/s. For the same compound, the solubility thermodynamic at 24 h in series [2] came to 1660 µM (≈ 1170 µg/mL).

In the case of `CC(C)C[C@@H]1NC(=O)[C@@H](CC(C)C)NC(=O)[C@@H](CC(C)C)NC(=O)[C@@H](CCC(=O)N2CCCC2)NC(=O)[C@H]2CCCN2C(=O)[C@H](CC(C)C)NC1=O`, the Papp in series [1] is on record as 1.7 10^-6 cm/s. Besides, the solubility thermodynamic at 24 h in series [2] was 640 µM (≈ 468 µg/mL).

In the case of `CC(C)C[C@@H]1NC(=O)[C@@H](CC(C)C)NC(=O)[C@H](CC(C)C)NC(=O)[C@@H](CC(=O)N(C)C)NC(=O)[C@H]2CCCN2C(=O)[C@H](CC(C)C)NC1=O`, in series [1], the Papp at 15 h amounted to 0.28 ×10⁻⁶ cm/s. The solubility thermodynamic at 24 h in series [2] turned out to be 1120 µM (≈ 775 µg/mL).

As to `CC(C)C[C@@H]1NC(=O)[C@@H](CC(C)C)NC(=O)[C@H](CCC(=O)N2CCCC2)NC(=O)[C@@H](CC(C)C)NC(=O)[C@H]2CCCN2C(=O)[C@H](CC(C)C)NC1=O`, the apparent permeability coefficient (Papp) at 15 h in series [1] was found to be 0.23 ×10⁻⁶ cm/s. For the same compound, in series [2], the solubility thermodynamic at 24 h amounted to 140 µM (≈ 102 µg/mL).

Consider `CC(C)C[C@@H]1NC(=O)[C@@H](CC(C)C)NC(=O)[C@@H](CC(C)C)NC(=O)[C@@H](CC(C)C)NC(=O)[C@@H](CCC(=O)N2CCCC2)NC(=O)[C@H]2CCCN2C1=O`, for which the apparent permeability coefficient (Papp) in series [1] is 0.56 10^-6 cm/s. The solubility thermodynamic at 24 h in series [2] stood at 610 µM (≈ 447 µg/mL).

For `CC(C)C[C@@H]1NC(=O)[C@@H](CC(C)C)NC(=O)[C@H](CC(C)C)NC(=O)[C@@H](CCC(=O)N2CCCC2)NC(=O)[C@H]2CCCN2C(=O)[C@H](CC(C)C)NC1=O`, the Papp in series [1] is reported as 1.5 10^-6 cm/s. The solubility thermodynamic at 24 h in series [2] was determined as 730 µM (≈ 534 µg/mL).

As for `CC(C)C[C@@H]1NC(=O)[C@@H](CC(C)C)NC(=O)[C@@H](CCC(=O)N2CCCC2)NC(=O)[C@@H](CC(C)C)NC(=O)[C@@H](CC(C)C)NC(=O)[C@H]2CCCN2C1=O`, the apparent permeability coefficient (Papp) at 15 h in series [1] is 1.3 ×10⁻⁶ cm/s. Moreover, the solubility thermodynamic at 24 h in series [2] came to 460 µM (≈ 337 µg/mL).

With `CC(C)C[C@@H]1NC(=O)[C@@H](CCC(=O)N2CCCC2)NC(=O)[C@@H](CC(C)C)NC(=O)[C@@H](CC(C)C)NC(=O)[C@H]2CCCN2C(=O)[C@H](CC(C)C)NC1=O`, the Papp at 15 h in series [1] is 0.3 ×10⁻⁶ cm/s. Also, the solubility thermodynamic at 24 h in series [2] worked out at 580 µM (≈ 425 µg/mL).

On to `CC(C)C[C@@H]1NC(=O)[C@@H](CC(C)C)NC(=O)[C@H](CC(C)C)NC(=O)[C@@H](CC(=O)N2CCCC2)NC(=O)[C@H]2CCCN2C(=O)[C@H](CC(C)C)NC1=O`, for which the apparent permeability coefficient (Papp) at 15 h in series [1] was 0.56 ×10⁻⁶ cm/s. For the same compound, in series [2], the solubility thermodynamic at 24 h came to 670 µM (≈ 481 µg/mL).

As to `CC(C)C[C@@H]1NC(=O)[C@@H](CC(C)C)NC(=O)[C@H]2CCCN2C(=O)[C@H](CC(C)C)NC(=O)[C@H](CCC(=O)N2CCCC2)NC(=O)[C@@H](CC(C)C)NC1=O`, the apparent permeability (Papp) at 15 h in series [1] stood at 0.28 ×10⁻⁶ cm/s. The solubility thermodynamic at 24 h in series [2] turned out to be 550 µM (≈ 403 µg/mL).

Take `CC(C)C[C@@H]1NC(=O)[C@@H](CC(C)C)NC(=O)[C@H](CC(C)C)NC(=O)[C@@H](CC(C)C)NC(=O)[C@H]2CCCN2C(=O)[C@H](CCC(=O)N2CCCC2)NC1=O`: the Papp at 15 h in series [1] is 0.18 ×10⁻⁶ cm/s. Further, the solubility thermodynamic at 24 h in series [2] worked out at 600 µM (≈ 439 µg/mL).

As to `CC(C)C[C@@H]1NC(=O)[C@@H](CC(C)C)NC(=O)[C@H](CC(C)C)NC(=O)[C@@H](CC(C)C)NC(=O)[C@H]2CCCN2C(=O)[C@H](CC(C)C)NC1=O`, the Papp in series [1] is 8 10^-6 cm/s. Also, in series [2], the solubility thermodynamic at 24 h turned out to be 63 µM (≈ 41.8 µg/mL).

Turning to `CC(C)C[C@@H]1NC(=O)[C@@H](CC(C)C)NC(=O)[C@@H](CC(C)C)NC(=O)[C@@H](CC(C)C)NC(=O)[C@H]2CCCN2C(=O)[C@H](CC(C)C)NC1=O`, in series [1], the apparent permeability coefficient (Papp) was 8.1 10^-6 cm/s. In addition, the solubility thermodynamic at 24 h in series [2] worked out at 16 µM (≈ 10.6 µg/mL).

Turning to `CC(C)C[C@@H]1NC(=O)[C@@H](CC(C)C)NC(=O)[C@@H](CCC(=O)N2CCCC2)NC(=O)[C@@H](CC(C)C)NC(=O)[C@H]2CCCN2C(=O)[C@H](CC(C)C)NC1=O`, in series [1], the Papp at 15 h was 0.66 ×10⁻⁶ cm/s. In series [2], the solubility thermodynamic at 24 h turned out to be 550 µM (≈ 403 µg/mL).
